Here are results for 1 molecule from article PMC2034471 (Nucleic Acids Research, 2007).

One series deals with 35 bp Nick. Briefly: EMSA, 35 bp DNA with nick. It is filed as binding. Particulars: read-out: Kd, 35 bp Nick, without DTT, 50 mM Tris–HCl pH 8.0, 50 mM NaCl, 2 h at 22°C. Put shortly: (§1)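 35-mer substrates (ss, GT mismatch, nick, gap, 3′-biotinylated duplex) made by annealing oligonucleotides in 10 mM Tris–HCl pH 8, 1 mM EDTA, 200 mM NaCl: 90°C 10 min, then slow cooling. Annealing checked on native gels. 5′-32P kinase labelling at 25°C. Incubation 2 h at 22°C in 50 mM Tris–HCl pH 8.0, 50 mM NaCl, with or without 1 mM DTT. Native 6% gels; phosphor-screen quantification for affinity.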

Series [1] deals with 35 bp double-stranded DNA. Briefly: EMSA, 35 bp ds DNA. The class given is binding. Particulars: read-out: Kd, 35 bp ds, without DTT, 50 mM Tris–HCl pH 8.0, 50 mM NaCl, 2 h at 22°C, DNA 26 nM.
The target in a further series is 35 bp ss. Briefly: EMSA, 35 nt single-stranded DNA. The class given is binding. Conditions: read-out: Kd, 35 bp ss, without DTT, 50 mM Tris–HCl pH 8.0, 50 mM NaCl, 2 h at 22°C. The procedure, abridged: as §1
For the next series, the target named is 35 bp mismatch GT. Briefly: EMSA, 35 bp DNA with GT mismatch. The class given is binding. Conditions: read-out: Kd, 35 bp mismatch GT, without DTT, 50 mM Tris–HCl pH 8.0, 50 mM NaCl, 2 h at 22°C. Put shortly: as §1
For series [2], the target named is 211 bp double-stranded DNA. Briefly: EMSA, 211 bp ds DNA. The class given is binding. Particulars: read-out: Kd, 211 bp ds, with 1 mM DTT, 50 mM Tris–HCl pH 8.0, 50 mM NaCl, 0.1% triton X-100, 2 h at 22°C, phosphor screen. The procedure, abridged: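 211 bp fragment PCR-amplified from a DraI/BamHI digest of pUC(357.4) and 5′-32P end-labelled with T4 kinase at 37°C. Binding ran 2 h at 22°C in Tris–HCl pH 8.0 buffer with EDTA, AEBSF, 1 mM DTT, 50 mM NaCl and 0.1% triton X-100. Gels were 6% native polyacrylamide in 0.5× TEG at 70 V. Dried gels went onto a phosphor screen, and radioactive signals were quantified for affinity.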

The subject of series [3] is 35 bp ds with a 3′ terminal biotin. Briefly: EMSA, 35 bp ds DNA with one 3′ terminal biotin. It is filed as binding. The procedure, abridged: as §1
The subject of series [4] is 146 bp double-stranded DNA. Briefly: EMSA, 146 bp ds DNA. It is filed as binding. Conditions: DNA 26 nM, 2- to 128-fold molar excess of protein. Put shortly: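 146 bp fragment made by PCR on a pUC(357.4) digest template and 5′-end labelled with 32P-ATP/T4 polynucleotide kinase at 37°C. Protein fragments incubated with labelled DNA for 2 h at 22°C in 50 mM Tris–HCl pH 8.0, 1 mM EDTA, 1 mM AEBSF, 1 mM DTT, 50 mM NaCl, 0.1% triton X-100. Resolved on pre-run 6% native polyacrylamide (29:1) in 0.5× TEG at 70 V. Complexes detected by autoradiography of dried gels at –80°C.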

The next series concerns the target 35 bp Gap. Briefly: EMSA, 35 bp DNA with gap. It is filed as binding. Conditions: read-out: Kd, 35 bp Gap, without DTT, 50 mM Tris–HCl pH 8.0, 50 mM NaCl, 2 h at 22°C. The procedure, abridged: as §1
Series [5] is described as follows: aggregation / stability of Rad9 fragments in solution. The class given is physicochemical. Particulars: after three days at 0.2 mM and 30°C; MES 50 mM, NaCl 50 mM, 2 mM TCEP, pH 6.
For series [6] the following is noted: ref [23]; cited from earlier work.

B1: ScRad9[754–947]: fragment 754–947 of Saccharomyces cerevisiae Rad9, tandem tudor domain (protein)
chain: GKDSKEQSYVFPEGIRTADNSFLSKDDIIFGNAVWCQYTWNYKFYPGILLEVDTNQDGCWIYFETGRSLTKDEDIYYLDIRIGDAVTFDGNEYVVVGLECRSHDLNIIRCIRGYDTVHLKKKNASGLLGKRTLIKALSSISLDLSEWAKRAKIILEDNEKNKGDAYRYLRHPIRGRKSMTNVLSPKKHTDDEKD
Turning to B1, the Kd on 35 bp Nick is 620 ± 60 nM; in series [1], 960 ± 80 nM; on 35 bp ss, 2500 ± 180 nM; on 35 bp mismatch GT, 890 ± 70 nM; in series [2], 500 ± 70 nM; in [3] (read-out: Kd, 35 bp ds with a 3′ terminal biotin, EMSA, with 1 mM DTT, 50 mM Tris–HCl pH 8.0, 50 mM NaCl, 2 h at 22°C), 830 ± 50 nM. In addition, the Kd at 35 bp Gap worked out at 960 ± 130 nM. Moreover, in series [3] (35 bp ds, biotinylated at one or two 3′-OH ends, no streptavidin), the “effect of biotin on affinity for the oligonucleotide” value is “does not modify the affinity”. Besides, in [4], the “interaction with 146 bp ds DNA by gel retardation” value is reported as “forms complexes”. Further, the “fraction of fragment aggregated” value in series [5] turned out to be 50%. Further, in series [6], the heat transition midpoint was 52 °C.
